Measured values taken from ChEMBL document CHEMBL3098129, “Preparation and evaluation of deconstruction analogues of 7-deoxykalafungin as AKT kinase inhibitors” (Bioorg Med Chem Lett, 2014).

Experiments:
[1] = target: cAMP-dependent protein kinase catalytic subunit alpha (Homo sapiens, UniProt P17612); assay: Inhibition of PKAalpha (unknown origin) using serine/threonine 01 peptide as substrate after 1 hr by FRET based Z'-LYTE assay
Method in brief: (§1)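 Run with a commercial Z'-LYTE kit, a FRET read-out of the kinase phosphorylating a peptide substrate. It detects functional inhibition of kinase activity regardless of mechanism.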

[2] = target: RAC-alpha serine/threonine-protein kinase (Homo sapiens, UniProt P31749); assay: Inhibition of recombinant AKT1 (unknown origin) using serine/threonine 06 peptide as substrate after 1 hr by FRET based Z'-LYTE assay; method in brief: as §1
RAC-alpha serine/threonine-protein kinase, sequence (P31749 whole entry): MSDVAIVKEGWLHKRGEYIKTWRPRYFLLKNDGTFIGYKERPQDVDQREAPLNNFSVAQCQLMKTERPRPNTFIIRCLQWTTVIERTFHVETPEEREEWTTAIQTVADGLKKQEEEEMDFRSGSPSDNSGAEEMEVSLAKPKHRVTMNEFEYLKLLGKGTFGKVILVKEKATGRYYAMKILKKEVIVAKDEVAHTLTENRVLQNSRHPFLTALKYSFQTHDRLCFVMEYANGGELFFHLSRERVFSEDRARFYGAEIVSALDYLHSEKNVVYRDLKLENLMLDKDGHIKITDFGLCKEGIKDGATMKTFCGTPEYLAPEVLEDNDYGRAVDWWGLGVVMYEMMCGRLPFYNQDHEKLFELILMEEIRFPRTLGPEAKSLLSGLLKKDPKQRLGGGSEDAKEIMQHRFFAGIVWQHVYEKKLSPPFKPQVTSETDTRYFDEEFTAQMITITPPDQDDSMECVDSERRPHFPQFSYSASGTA

| Compound | IC50 [1] | IC50 [2] |
| --- | --- | --- |
| O=C1C[C@@H](O)[C@@H](C2=CC(=O)c3ccccc3C2=O)O1 | 0.43 µM | 2.94 µM |
| COC/C=C/C(=O)c1ccccc1 | > 100 µM | 50 µM |
| COC(=O)CC/C=C/C(=O)c1ccccc1 | > 100 µM | 13.7 µM |
| C=CC(=O)c1ccccc1 | > 100 µM | 12.3 µM |
| C[C@H]1O[C@@H]2CC(=O)O[C@@H]2C2=C1C(=O)c1ccccc1C2=O | > 100 µM | 0.28 µM |
